{"source": "ChEMBL document CHEMBL4028911", "about": "“Discovery of a Small-Molecule Bromodomain-Containing Protein 4 (BRD4) Inhibitor That Induces AMP-Activated Protein Kinase-Modulated Autophagy-Associated Cell Death in Breast Cancer” (J Med Chem, 2017)", "key": {"[1]": {"target": "AMP-activated protein kinase, AMPK (Homo sapiens) (UniProt P54646+O43741+P54619+Q9UGJ0+Q9Y478+Q13131+Q9UGI9)", "assay": "Inhibition of AMPK (unknown origin) at 1 to 10^6 nM using MBP as substrate after 60 mins in presence of ATP by ADO-Glo assay"}, "[2]": {"system": "MCF7", "assay": "Antiproliferative activity against human MCF7 cells after 24 hrs by MTT assay", "format": "functional, cell-based", "settings": "MCF7, 24 h"}, "[3]": {"target": "T1, Bromodomain-containing protein 4 (Homo sapiens, UniProt O60885)", "assay": "Inhibition of BRD4 in human MCF7 cells assessed as induction of AMPKalpha phosphorylation at thr172 at 1.5 uM measured up to 36 hrs by Western blot analysis", "format": "cell-based", "procedure,_shortened": "(§1)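 MCF-7 (1.5 μM) or MDA-MB-231 (3 μM) cells treated for indicated times. Adherent and floating cells lysed in RIPA with 1 mM PMSF. Equal protein run on 10-15% SDS-PAGE, blotted to PVDF, blocked in milk or BSA, HRP/ECL detection. β-actin loading control.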"}, "[4]": {"system": "MCF7", "assay": "Induction of autophagy in human MCF7 cells assessed as reduction in cell viability at 1.5 uM administered at 1 hr post […] addition by MTT assay", "format": "functional, cell-based", "procedure,_shortened": "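MCF-7 cells pretreated with 3-MA (1 mM) for 1 h, then given 1.5 µM. Viability read by MTT: 4 h incubation with MTT, formazan dissolved in DMSO, absorbance at 570 nm.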"}, "[5]": {"target": "T1, Bromodomain-containing protein 4", "assay": "Inhibition of BRD4 in human MDA-MB-231 cells assessed as increase in ULK1 phosphorylation at ser317 at 3 uM up to 36 hrs by Western blot analysis", "format": "cell-based", "procedure,_shortened": "as §1"}, "[6]": {"system": "MCF7", "assay": "Induction of autophagy in human MCF7 cells assessed as cytoplasmic vacuolization at 1.5 uM by electron microscopy", "format": "functional, cell-based", "procedure,_shortened": "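MCF-7 (1.5 µM) or MDA-MB-231 (3 µM) cells treated for indicated times. Cytoplasmic vacuoles examined by transmission electron microscopy.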"}, "[7]": {"target": "T1, Bromodomain-containing protein 4", "assay": "Inhibition of BRD4 in human MDA-MB-231 cells assessed as reduction in ATG13 protein expression at 3 uM up to 36 hrs by Western blot analysis", "format": "cell-based", "procedure,_shortened": "as §1"}, "[8]": {"system": "MDA-MB-468", "assay": "Induction of autophagy in human MDA-MB-468 cells assessed as increase in LC3-2 expression expression measured up to 48 hrs by Western blot analysis", "format": "functional, cell-based"}, "[9]": {"target": "T2, Serine/threonine-protein kinase ULK1 (Homo sapiens) (UniProt O75385)", "T2 sequence (whole entry)": "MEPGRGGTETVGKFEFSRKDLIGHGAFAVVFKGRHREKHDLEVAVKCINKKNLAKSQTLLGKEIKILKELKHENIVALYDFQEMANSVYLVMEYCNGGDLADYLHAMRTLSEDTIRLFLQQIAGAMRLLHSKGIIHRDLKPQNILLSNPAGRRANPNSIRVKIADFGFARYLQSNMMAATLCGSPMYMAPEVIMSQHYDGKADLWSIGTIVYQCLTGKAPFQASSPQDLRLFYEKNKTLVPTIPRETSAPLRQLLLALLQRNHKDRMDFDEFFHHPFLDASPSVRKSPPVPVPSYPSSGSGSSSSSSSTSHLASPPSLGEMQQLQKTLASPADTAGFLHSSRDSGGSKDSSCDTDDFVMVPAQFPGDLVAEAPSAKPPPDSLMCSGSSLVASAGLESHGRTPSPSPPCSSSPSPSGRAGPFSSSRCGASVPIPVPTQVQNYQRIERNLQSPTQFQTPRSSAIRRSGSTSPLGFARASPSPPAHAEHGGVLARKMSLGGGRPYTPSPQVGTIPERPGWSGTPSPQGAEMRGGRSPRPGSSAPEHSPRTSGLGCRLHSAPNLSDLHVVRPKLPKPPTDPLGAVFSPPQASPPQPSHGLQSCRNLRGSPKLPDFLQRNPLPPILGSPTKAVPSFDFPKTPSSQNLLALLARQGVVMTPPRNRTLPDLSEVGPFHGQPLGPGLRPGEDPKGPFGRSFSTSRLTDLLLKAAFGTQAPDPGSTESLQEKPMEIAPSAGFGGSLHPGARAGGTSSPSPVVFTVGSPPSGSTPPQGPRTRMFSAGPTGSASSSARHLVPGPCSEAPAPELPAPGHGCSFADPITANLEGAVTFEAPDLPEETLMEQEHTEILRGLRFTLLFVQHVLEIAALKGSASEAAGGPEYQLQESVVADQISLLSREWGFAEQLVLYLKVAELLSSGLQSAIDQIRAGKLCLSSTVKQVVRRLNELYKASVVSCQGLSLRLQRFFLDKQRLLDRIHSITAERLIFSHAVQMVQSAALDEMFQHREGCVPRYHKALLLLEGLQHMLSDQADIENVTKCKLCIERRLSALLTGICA", "assay": "Activation of recombinant human ULK1 (1 to 649 residues) expressed in baculovirus infected Sf9 cells at 1 to 10^6 nM using MBP as substrate after 60 mins in presence of ATP by […] assay", "procedure,_shortened": "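ADP-Glo luminescent kinase assay; AMPK or ULK1 enzyme, substrate, ATP and compound diluted in 40 mM Tris pH 7.5, 20 mM MgCl2, 0.1 mg/ml BSA, 50 µM DTT. Enzyme (10 ng) mixed with MBP (0.1 µg/µl)/ATP (10 µM) and compound, 60 min at room temperature. ADP-Glo reagent 40 min, then detection reagent 30 min, luminescence read; signal rises with kinase activity.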"}, "[10]": {"system": "MCF7", "assay": "Antitumor activity against human MCF7 cells xenografted in ig dosed nude BALB/c mouse assessed as tumor growth inhibition administered once a day for 24 days measured every 3 days relative to control", "format": "functional, organism-based", "procedure,_shortened": "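Female BALB/c nude mice, 6-8 weeks, 20-22 g, injected subcutaneously with 5×10^6 MCF-7 or MDA-MB-231 cells. At 100 mm³ tumor volume (V = L×W²/2), split into four groups: 25, 50 or 100 mg/kg intragastric once daily for 24 or 27 days, or vehicle. Tumor volume and body weight measured every 3 days; tumors excised and weighed at end. MCF-7 n=7, MDA-MB-231 n=6 per group.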"}, "[11]": {"system": "Mus musculus", "assay": "Induction of LC3 accumulation in BALB/c mouse xenografted with human MCF7 cells at 100 mg/kg, ig administered once a day for 24 days by Western blot analysis", "format": "functional, organism-based", "procedure,_shortened": "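Tumor tissues excised from MCF-7 or MDA-MB-231 xenograft mice were lysed and analysed by western blot for BRD4, c-Myc, LC3 and cleaved caspase-3.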"}, "[12]": {"system": "Mus musculus", "assay": "Induction of cleavage of caspase-3 in BALB/c mouse xenografted with human MDA-MB-231 cells at 100 mg/kg, ig administered once a day for 27 days by Western blot analysis", "format": "functional, organism-based", "procedure,_shortened": "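Female BALB/c nude mice (6-8 weeks) given 5×10^6 MCF-7 or MDA-MB-231 cells subcutaneously. At 100 mm3 tumours, dosed intragastrically once daily (25, 50, 100 mg/kg, or vehicle) for 24 or 27 days. Excised tumours lysed and probed by western blot for caspase-3 cleavage.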"}}, "note": "Calls of active or inactive are those of the source. No cut-off for these calls is given here."}
{"molecule": "Cc1cc(-c2nc3sc4c(c3c(=O)[nH]2)CCN(C)C4)cc(C)c1O", "values": [{"measurement": "inhibition", "setting": "[1]", "result": "inactive"}, {"measurement": "IC50", "setting": "[2]", "result": 1620, "unit": "nM"}, {"measurement": "inhibition", "setting": "[3]", "result": "Active"}, {"measurement": "Activity", "setting": "[4]", "result": "inactive"}, {"measurement": "inhibition", "setting": "[5]", "result": "Active"}, {"measurement": "Activity", "setting": "[6]", "result": "Active"}, {"measurement": "inhibition", "setting": "[7]", "result": "Active"}, {"measurement": "Activity", "setting": "[8]", "result": "Active"}, {"measurement": "Activity", "setting": "[9]", "result": "inactive"}, {"measurement": "TGI", "setting": "[10]", "result": "Dose-dependent effect"}, {"measurement": "Activity", "setting": "[11]", "result": "Active"}, {"measurement": "Activity", "setting": "[12]", "result": "Active"}]}
